{"source": "paper PMC3079392", "about": "(The Biochemical journal, 2008)", "key": {"[1]": {"system": "phospho-S6 (Ser-235,236)", "assay": "Western blot of phospho-S6", "assay_type": "cell-based", "details": "1 h", "in_short": "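Cells in 6-well plates (80% confluence) exposed to test compound at 0.5, 1 or 10 μM for 1 h, then scraped into NP40 lysis buffer with phosphatase and protease inhibitors. Detected by HRP secondary and ECL; bands quantified densitometrically.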"}, "[2]": {"system": "PKB/Akt (S473) and S6 (S235,236) phosphorylation", "assay": "Western blot of PI3K signaling", "assay_type": "cell-based", "details": "for Temporal inhibition of PKB/Akt and S6 phosphorylation: 1 μM, 1, 6 and 24 h"}, "[3]": {"system": "phospho-S6", "assay": "Phospho-S6 immunofluorescence, Cellomics arrayscan", "assay_type": "cell-based", "details": "1 μM; for S6 phosphorylation following treatment: Hs578t cells, up to 24 h; for Inhibition of S6 phosphorylation by immunofluorescence: 1 h", "in_short": "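Cells in 96-well plates; SKBr3 treated 18 h after plating with 1 μM test compound for 1 or 24 h, Hs578t for 24 h. Fixed in 4% paraformaldehyde 15 min, permeabilized in 0.2% Triton X-100 5 min, then blocked in 1% BSA 20 min. Anti-phospho-S6 1 h, fluorescent secondary 1 h, Hoechst. Cytoplasmic intensity (Hoechst-defined nuclear ring) measured on Cellomics ArrayScan, averaged over 200 cells; secondary-only control.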"}, "[4]": {"system": "breast cancer cell lines", "assay": "Cell number by counting Hoechst-stained nuclei", "assay_type": "cell-based", "in_short": "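Cells plated in 96-well dishes; test compound added the next day, with medium and fresh compound replaced every 24 h, for 48 h (or 1 μM for 24, 48 and 72 h). Cells then fixed and permeabilized, and nuclei stained with Hoechst. Nuclei counted on a Cellomics ArrayScan reader.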"}, "[5]": {"system": "breast cancer cell lines", "assay": "Flow cytometry DNA content", "assay_type": "cell-based", "details": "for Sub-G1 population (less than 2n DNA content): SKBR3 cells, 24 h; for Effects on DNA content: MCF10A, BT474, MDA-MB-231 and MDA-MB-468 cells", "in_short": "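Cells in 6-well plates (80% confluence) treated with test compound: SKBr3 at several concentrations for 24 h; others at 1 μM for 24, 48 or 72 h with fresh compound every 24 h. Adherent plus floating cells pooled and fixed in 70% ethanol. Stained with propidium iodide 10 μg/ml plus RNase A 0.1 mg/ml; 10,000 cells analysed by flow cytometry. Sub-G1 scored as <2n DNA content.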"}, "[6]": {"details": "cited from earlier work"}, "[7]": {"system": "phospho-PKB/Akt (Ser-473)", "assay": "Western blot of phospho-PKB/Akt", "assay_type": "cell-based", "details": "1 h; for Inhibition of PKB/Akt phosphorylation: MDA-MB-468 and BT549 cells (PTEN mutant), 0.5, 1 and 10 μM; for Increase in PKB phosphorylation induced by siRNA to PTEN: MDA-MB-231 cells with PTEN siRNA, 1 μM"}, "[8]": {"system": "breast cancer cell lines", "assay": "Flow cytometry DNA content with nocodazole protocol", "assay_type": "cell-based"}, "[9]": {"system": "p110α/p85α", "details": "read-out: In-vitro IC50 p110α/p85α; cited from earlier work"}, "[10]": {"system": "p110δ/p85α", "details": "read-out: In-vitro IC50 p110δ/p85α; cited from earlier work"}, "[11]": {"system": "110δ", "details": "cited from earlier work"}, "[12]": {"details": "MDA-MB-231 cells, 0.5, 1 and 10 μM"}, "[13]": {"details": "MCF10A, BT474, SKBR3, BT20, T47D, MCF7 and HS578t, 0.5, 1 and 10 μM, 1 h"}, "[14]": {"details": "MDA-MB-468 cells, 0.5 and 1 μM, 48 h"}, "[15]": {"details": "five other cell lines, 0.5 and 1 μM, 48 h"}, "[16]": {"details": "MDA-MB-468 cells (PTEN mutant), 1 μM, nocodazole 70 ng/ml"}, "[17]": {"details": "mutant Ras cell lines MDA-MB-231 and Hs578t, 1 μM PI3K inhibitor, 100 nM rapamycin, nocodazole protocol"}}, "note": "“Also recorded” adds a separate entry of the source. Like-named read-outs stand apart in the source and are kept apart here.", "data": [{"smiles": "Cc1ccc([N+](=O)[O-])cc1S(=O)(=O)N(C)/N=C/c1cnc2ccc(Br)cn12", "note": "[PIK-75]", "values": [{"measurement": "Inhibition of S6 phosphorylation", "setting": "[1]; [12]", "result": "still sensitive"}, {"measurement": "Temporal inhibition of PKB/Akt and S6 phosphorylation", "setting": "[2]; BT549 cells", "result": "transient inhibition"}, {"measurement": "Inhibition of PKB/Akt and S6 phosphorylation", "setting": "[2]; [13]", "result": "equipotent"}, {"measurement": "Temporal inhibition of PKB/Akt and S6 phosphorylation", "setting": "[2]; T47D, MCF10A, BT20 cells", "result": "sustained"}, {"measurement": "S6 phosphorylation following treatment", "setting": "[3]", "result": "rapidly recovered to untreated levels"}, {"measurement": "Duration of inhibition of S6 phosphorylation by immunofluorescence", "setting": "[3]; SKBr3 cells, 1 and 24 h", "result": "sustained"}, {"measurement": "Inhibition of S6 phosphorylation by immunofluorescence", "setting": "[3]; SKBr3 cells", "result": "inhibit S6 phosphorylation"}, {"measurement": "Effect on cell number", "setting": "[4]; Hs578t cells, 48 h of treatment", "result": "strongly inhibited cell number"}, {"measurement": "Loss of cell number", "setting": "[4]; eight cell lines, 1 μM, 24, 48 and 72 h", "result": "greatest ability to induce loss of cell number"}, {"measurement": "Sub-G1 population", "setting": "[5]; BT474 (rapid), MCF10A and MDA-MB-468 (delayed), 1 μM, 24, 48 and 72 h", "result": "induced a large sub-G1 population"}, {"measurement": "DNA content", "setting": "[5]; MDA-MB-231 cells, 1 μM, 24, 48 and 72 h", "result": "strong accumulation of cells with a 4n DNA content"}, {"measurement": "Sub-G1 population (less than 2n DNA content)", "setting": "[5]", "result": "induced a significant sub-G1 population"}]}, {"smiles": "COC[C@H]1OC(=O)c2coc3c2[C@@]1(C)C1=C(C3=O)[C@@H]2CCC(=O)[C@@]2(C)C[C@H]1OC(C)=O", "note": "[wortmannin]", "values": [{"measurement": "Toxicity when administered systemically in vivo", "setting": "[6]", "result": "toxic when administered systemically in vivo"}]}, {"smiles": "O=c1cc(N2CCOCC2)oc2c(-c3ccccc3)cccc12", "note": "[LY294002]", "values": [{"measurement": "Inhibition of PI3K signaling", "setting": "[2]; all cell lines examined", "result": "effective at inhibiting PI3K signaling in all cell lines examined"}, {"measurement": "Toxicity when administered systemically in vivo", "setting": "[6]; in vivo", "result": "toxic when administered systemically in vivo"}]}, {"smiles": "Cc1cc(C(C)Nc2ccccc2)c2oc(-c3ccncc3)cc(=O)c2c1", "note": "(stereo not shown) [TGX-286]", "values": [{"measurement": "Inhibition of PKB/Akt phosphorylation", "setting": "[7]", "result": "able to inhibit the phosphorylation of PKB/Akt"}, {"measurement": "Inhibition of PKB/Akt and S6 phosphorylation", "setting": "[2]; [13]", "result": "ineffective"}, {"measurement": "Inhibition of S6 phosphorylation by immunofluorescence", "setting": "[3]; SKBr3 cells", "result": "only a minimal inhibition"}, {"measurement": "Effect on cell number", "setting": "[4]; BT549 cells", "result": "did not exhibit these responses to cell number"}, {"measurement": "Effect on cell number", "setting": "[4]; [14]", "result": "dose-dependent reduction in cell number"}, {"measurement": "Effect on cell number", "setting": "[4]; [15]", "result": "broadly unaffected"}, {"measurement": "Effects on DNA content", "setting": "[5]; 1 μM, 24, 48 and 72 h", "result": "Neither PI-103, TGX-286 or PIK-108 showed strong effects"}, {"measurement": "G1 arrest", "setting": "[8]; [16]", "result": "G1 arrest was uniquely observed"}]}, {"smiles": "Cc1cc([C@H](C)Nc2ccccc2)c2oc(N3CCOCC3)cc(=O)c2c1", "note": "[PIK-108]", "values": [{"measurement": "Increase in PKB phosphorylation induced by siRNA to PTEN", "setting": "[7]", "result": "abrogated"}, {"measurement": "Inhibition of PKB/Akt phosphorylation", "setting": "[7]", "result": "able to inhibit the phosphorylation of PKB/Akt"}, {"measurement": "Inhibition of PKB/Akt and S6 phosphorylation", "setting": "[2]; [13]", "result": "ineffective"}, {"measurement": "Inhibition of S6 phosphorylation by immunofluorescence", "setting": "[3]; SKBr3 cells", "result": "only a minimal inhibition"}, {"measurement": "Effect on cell number", "setting": "[4]; BT549 cells", "result": "did not exhibit these responses to cell number"}, {"measurement": "Effect on cell number", "setting": "[4]; [14]", "result": "dose-dependent reduction in cell number"}, {"measurement": "Effect on cell number", "setting": "[4]; [15]", "result": "broadly unaffected"}, {"measurement": "Effects on DNA content", "setting": "[5]; 1 μM, 24, 48 and 72 h", "result": "Neither PI-103, TGX-286 or PIK-108 showed strong effects"}, {"measurement": "G1 arrest", "setting": "[8]; [16]", "result": "G1 arrest was uniquely observed; also recorded: partial G1 arrest"}]}, {"smiles": "Oc1cccc(-c2nc(N3CCOCC3)c3oc4ncccc4c3n2)c1", "note": "[PI-103]", "values": [{"measurement": "Increase in PKB phosphorylation induced by siRNA to PTEN", "setting": "[7]", "result": "abrogated"}, {"measurement": "Inhibition of S6 phosphorylation", "setting": "[1]; [12]", "result": "still sensitive"}, {"measurement": "Inhibition of PKB/Akt and S6 phosphorylation", "setting": "[2]", "result": "equipotent; also recorded: more potent than PIK-75"}, {"measurement": "S6 phosphorylation following treatment", "setting": "[3]", "result": "remained inhibited"}, {"measurement": "Inhibition of S6 phosphorylation by immunofluorescence", "setting": "[3]; SKBr3 cells", "result": "inhibit S6 phosphorylation"}, {"measurement": "Effect on cell number", "setting": "[4]; BT549 and Hs578t cells, 1 μM", "result": "resistant to cell number decreases"}, {"measurement": "Effects on DNA content", "setting": "[5]; 1 μM, 24, 48 and 72 h", "result": "Neither PI-103, TGX-286 or PIK-108 showed strong effects"}, {"measurement": "Sub-G1 population (less than 2n DNA content)", "setting": "[5]", "result": "did not induce such an effect"}, {"measurement": "G1 arrest", "setting": "[8]; BT474 and MCF10A cells, 1 μM, nocodazole 70 ng/ml", "result": "induced a G1 arrest"}, {"measurement": "G1 arrest", "setting": "[8]; MDA-MB-231 and MDA-MB-468 cells, 1 μM, nocodazole 70 ng/ml", "result": "not in MDA-MB-231 cells or in MDA-MB-468 cells"}, {"measurement": "G1 arrest", "setting": "[8]; [17]", "result": "marked insensitivity"}, {"measurement": "IC50", "setting": "[9]", "result": "[…]"}, {"measurement": "IC50", "setting": "[10]", "result": "[…]"}]}, {"smiles": "N#CC(=C(/N)Sc1ccccc1N)/C(C#N)=C(/N)Sc1ccccc1N", "note": "[U0126]", "values": [{"measurement": "G1 arrest", "setting": "[8]; all cell lines examined, 10 μM U0126, nocodazole protocol", "result": "caused a G1 arrest in all cell lines examined"}]}, {"smiles": "CO[C@H]1C[C@@H]2CC[C@@H](C)[C@@](O)(O2)C(=O)C(=O)N2CCCC[C@H]2C(=O)O[C@H]([C@H](C)C[C@@H]2CC[C@@H](O)[C@H](OC)C2)CC(=O)[C@H](C)/C=C(\\C)[C@@H](O)[C@@H](OC)C(=O)[C@H](C)C[C@H](C)/C=C/C=C/C=C/1C", "note": "[rapamycin]", "values": [{"measurement": "Inhibition of S6 phosphorylation", "setting": "[1]; WT Ras cell lines BT-474 and BT20", "result": "sufficient to fully inhibit S6 phosphorylation"}, {"measurement": "Inhibition of S6 phosphorylation", "setting": "[1]; mutant Ras MDA-MD-231 cell line", "result": "residual phosphorylation of S6"}, {"measurement": "G1 arrest", "setting": "[8]; all cells expressing WT Ras, 100 nM rapamycin, nocodazole protocol", "result": "caused a G1 arrest (to varying degrees)"}, {"measurement": "G1 arrest", "setting": "[8]; [17]", "result": "ineffective at causing a G1 arrest"}]}, {"smiles": "Cc1ccc(-c2c(C(=O)CF)n(CCCO)c3ncnc(N)c23)cc1", "note": "[fmk]", "values": [{"measurement": "Effect on cell cycle arrest", "setting": "[8]; MDA-MB-231 cells (Fig. 5C)", "result": "not sufficient to cause any effect on cell cycle arrest"}]}, {"smiles": "Cc1ccccc1-n1c(Cn2cnc3c(N)ncnc32)nc2cccc(C)c2c1=O", "note": "[IC87114]", "values": [{"measurement": "Selectivity for 110δ vs. all other PI3K family members", "setting": "[11]", "result": "> 100", "unit": "fold"}]}]}
